Tested on: E. coli MC1000
Assay: Transmission electron microscopy of peptide-treated bacteria
Assay type: cell-based, Escherichia coli
Details: 6 × 10^8 cfu E. coli MC1000, 200 µg/mL peptide, 2 h
How it was run: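 Bacteria (6 × 10^8 cfu) were exposed to each test peptide (α-defensin or its fragments) at 200 µg/mL for 2 h. They were then fixed and cut into 30-nm sections. Cell envelope and membrane phenotypes were examined by transmission electron microscopy.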

Row | Substance | phenotype of peptide-treated bacteria (TEM)
1 | LYRLCCR [HD-5_26–32] | small vesicular structures inside the bacteria
2 | CATRESLSGVCEISGRLY [HD-5_10–27] | only minor damage in some bacteria while the majority remained unaffected

From PMC6397583 (Proceedings of the National Academy of Sciences of the …, 2019)
